Measurements from ChEMBL document CHEMBL1136987, “Synthesis and evaluation of sphingosine analogues as inhibitors of sphingosine kinases” (J Med Chem, 2009).
pIC50, pKi: −log10 of the molar value. Calls of active or inactive are those of the source. No cut-off for these calls is given here.

How the values were obtained:
Sphingosine kinase 1 [1] = molecular target: T1, Sphingosine kinase 1 (Homo sapiens, UniProt Q9NYA1); assay: Inhibition of EGFP-fused human SPHK1 expressed in CHO cells at 10 uM; format: cell-based
Summary of the method: (§1)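 Enzyme source: lysates (40 µg protein) of CHO cells transiently transfected (Lipofectamine 2000) with human SPHK1 (EGFP fusion) or SPHK2 plasmid. Compound at 10 µM in sphingosine kinase buffer with sphingosine-BSA complex (1 mM stock) and cold plus γ-[32P]ATP; 30 min at 37 °C. Lipids extracted with acidified chloroform/methanol, run on TLC, phosphorimaged; triplicate lanes per tube.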

[2] = molecular target: T2, Sphingosine kinase 2 (Homo sapiens) (UniProt Q9NRA0); assay: Effect on human cloned SPHK2 activity expressed in CHO cells at 10 uM relative to basal level; format: cell-based; summary of the method: as §1
T2 sequence (whole entry): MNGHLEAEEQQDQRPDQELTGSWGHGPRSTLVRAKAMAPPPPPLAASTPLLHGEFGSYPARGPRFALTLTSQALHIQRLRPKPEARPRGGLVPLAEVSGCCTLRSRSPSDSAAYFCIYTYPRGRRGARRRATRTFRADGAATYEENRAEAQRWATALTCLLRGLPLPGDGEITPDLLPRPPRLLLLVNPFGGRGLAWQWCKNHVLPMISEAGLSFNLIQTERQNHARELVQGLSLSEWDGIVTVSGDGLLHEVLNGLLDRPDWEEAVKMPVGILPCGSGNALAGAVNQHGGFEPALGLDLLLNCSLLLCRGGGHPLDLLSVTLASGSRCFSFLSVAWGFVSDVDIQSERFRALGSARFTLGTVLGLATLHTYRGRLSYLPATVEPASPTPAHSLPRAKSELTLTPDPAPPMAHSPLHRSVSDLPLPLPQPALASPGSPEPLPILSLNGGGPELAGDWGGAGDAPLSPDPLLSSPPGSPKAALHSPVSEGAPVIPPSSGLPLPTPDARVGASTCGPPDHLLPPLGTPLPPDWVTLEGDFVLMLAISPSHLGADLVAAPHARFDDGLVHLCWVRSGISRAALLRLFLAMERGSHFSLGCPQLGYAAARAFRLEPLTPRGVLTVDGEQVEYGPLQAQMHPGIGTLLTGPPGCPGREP

[3] = molecular target: T2, Sphingosine kinase 2 (Homo sapiens); assay: Inhibition of human cloned SPHK2 expressed in CHO cells at 10 uM; format: cell-based; summary of the method: as §1
Sphingosine kinase 1 [4] = molecular target: T1, Sphingosine kinase 1; assay: Effect on EGFP-fused human SPHK1 activity expressed in CHO cells at 10 uM relative to basal level; format: cell-based; summary of the method: as §1
Sphingosine kinase 1 [5] = molecular target: T1, Sphingosine kinase 1; assay: Inhibition of EGFP-fused human SPHK1 expressed in CHO cells; format: cell-based
Summary of the method: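 SPHK1 from transfected CHO cell lysates (40 µg per tube), sphingosine-BSA and γ-[32P]ATP, 30 min at 37 °C. Compounds tested at 0, 10, 25, 50 and 100 µM. Radiolabelled S1P measured by TLC and phosphorimaging. IC50 obtained from triplicate experiments and reported as mean ± SD.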

Sphingosine kinase 1 [6] = molecular target: T1, Sphingosine kinase 1; assay: Inhibition of human SPHK1 expressed in human U937 cells assessed as inhibition of endogenous sphingosine-1-phosphate levels at 5 uM after 2 hrs by ELISA; format: cell-based; conditions: U-937
Summary of the method: (§2)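 U937 cells transfected with huSPHK1 or huSPHK2 plasmid, then incubated with or without inhibitor at 5 µM for 2 h. Endogenous S1P was measured by competitive ELISA (sensitivity 30 nM).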

U-937 [7] = assay: Inhibition of TNF-alpha-induced sphingosine-1-phosphate levels in human U937 cells at 5 uM after 2 hrs by ELISA; format: functional, cell-based
Summary of the method: (§3)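 Human monocytic U937 cells, stimulated or not with TNFα, were incubated with or without inhibitor at 5 µM for 2 h. Cellular S1P was quantified by competitive S1P ELISA (sensitivity 30 nM).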

Sphingosine kinase 1 [8] = molecular target: T1, Sphingosine kinase 1; assay: Inhibition of EGFP-fused human SPHK1 expressed in CHO cells using D-erythro-sphingosine as substrate by Michaelis-Menten plot
Summary of the method: (§4)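 Kinetics of huSPHK1 or huSPHK2 from transfected CHO lysates, with D-erythro-sphingosine as substrate, in the 32P-ATP TLC assay (30 min, 37 °C). Michaelis-Menten behaviour was used to derive Km for sphingosine and Ki for the inhibitors.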

HL-60 = assay: Antiproliferative activity against human HL60 cells at 10 uM after 24 to 72 hrs by MTT assay; format: functional
Summary of the method: (§5)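 U937 or HL60 cells in RPMI 1640 with 10% FBS and 1% L-glutamine; 50 000 cells/well at 1 × 10^6 cells/mL. Compound at 10 µM, DMSO 0.5% of volume as vehicle control. Incubated 24, 48, 72 h at 37 °C, 5% CO2. MTT (4 mg/mL in RPMI) added for 2 h in dark, crystals dissolved in DMSO/glycine buffer, A570 read.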

U-937 [9] = assay: Antiproliferative activity against human U937 cells at 10 uM after 24 to 72 hrs by MTT assay; format: functional; summary of the method: as §5
[10] = molecular target: Protein kinase C alpha type (Homo sapiens) (UniProt P17252); assay: Inhibition of human PKCalpha at 100 uM by gel electrophoresis
Summary of the method: (§6)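 PepTag nonradioactive assay: purified human PKCα with C1 peptide, PKC activator and reaction buffer. Inhibitor at 10, 25, 50, 75 or 100 µM, preincubated 2 min, then 30 min at 30 °C with enzyme. Stopped at 95 °C for 10 min.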

U-937 [11] = assay: Inhibition of basal sphingosine-1-phosphate levels in human U937 cells at 5 uM after 2 hrs by ELISA; format: functional, cell-based; summary of the method: as §3
[12] = molecular target: T2, Sphingosine kinase 2 (Homo sapiens); assay: Inhibition of human SPHK2 expressed in human U937 cells assessed as inhibition of endogenous sphingosine-1-phosphate levels at 5 uM after 2 hrs by ELISA; format: cell-based; conditions: U-937; summary of the method: as §2
Sphingosine kinase 2 = molecular target: T3, Sphingosine kinase 2 (Homo sapiens, UniProt Q9NRA0); assay: Inhibition of human cloned SPHK2 expressed in CHO cells using D-erythro-sphingosine as substrate by Michaelis-Menten plot; summary of the method: as §4
T3 sequence (Q9NRA0 whole entry): T2 sequence (whole entry)

[13] = molecular target: Protein kinase C alpha type (Homo sapiens) (UniProt P17252); assay: Inhibition of human PKCalpha at 50 uM by gel electrophoresis; summary of the method: as §6

T1 sequence (Q9NYA1 whole entry, the tested form may be a part): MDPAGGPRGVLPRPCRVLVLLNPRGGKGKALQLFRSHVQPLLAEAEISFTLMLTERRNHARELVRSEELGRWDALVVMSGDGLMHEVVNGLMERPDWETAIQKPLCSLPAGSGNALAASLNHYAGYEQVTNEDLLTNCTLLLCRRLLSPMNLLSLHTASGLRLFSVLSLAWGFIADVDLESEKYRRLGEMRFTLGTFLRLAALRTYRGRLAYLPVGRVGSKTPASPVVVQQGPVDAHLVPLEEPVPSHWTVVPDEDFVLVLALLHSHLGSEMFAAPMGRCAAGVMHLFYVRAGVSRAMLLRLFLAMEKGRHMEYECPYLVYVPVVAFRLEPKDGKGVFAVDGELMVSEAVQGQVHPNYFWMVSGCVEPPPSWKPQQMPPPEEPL

Row | SMILES | inhibition (Sphingosine kinase 1 [1]) | Activity [2] | inhibition [3] | Activity (Sphingosine kinase 1 [4]) | pIC50 (Sphingosine kinase 1 [5]) | Activity (Sphingosine kinase 1 [6]) | Activity (U-937 [7]) | pKi (Sphingosine kinase 1 [8]) | Activity (HL-60) | Activity (U-937 [9]) | Activity [10] | Activity (U-937 [11]) | Activity [12] | pKi (Sphingosine kinase 2) | Activity [13]
1 | CCCCC#CC(=O)[C@@H]1COC(C)(C)N1C(=O)OC(C)(C)C | 9.08% | 115% | inactive | 90.9% | – | – | – | – | – | – | – | – | – | – | –
2 | CCCCCCCCC#CC(=O)[C@@H]1COC(C)(C)N1C(=O)OC(C)(C)C | 15.2% | 62.8% | 37.2% | 84.8% | – | – | – | – | – | – | – | – | – | – | –
3 | CCCCCCCCCCCCCC#CC(=O)[C@@H]1COC(C)(C)N1C(=O)OC(C)(C)C | 54.7% | 117% | inactive | 45.3% | 5.48 | Active | Active | 5.52 | 10% | 10% | Active | – | – | – | –
4 | CCCCCCCCC#CC(=O)[C@H](CO)NC(=O)OC(C)(C)C | 4.2% | 89.9% | inactive | 95.8% | – | – | – | – | – | – | – | – | – | – | –
5 | CCCCC#C[C@@H](O)[C@@H](N)CO | inactive | 109% | inactive | 132% | – | – | – | – | – | – | – | – | – | – | –
6 | CCCCCCCCC#C[C@@H](O)[C@@H](N)CO | 13.7% | 116% | inactive | 86.3% | – | – | – | – | – | – | – | – | – | – | –
7 | CCCCCCCCCCCCCC#C[C@@H](O)[C@@H]1COC(C)(C)N1C(=O)OC(C)(C)C | inactive | 123% | inactive | 112% | – | – | – | – | – | – | – | – | – | – | –
8 | CCCCC#C[C@H](O)[C@H](CO)NC(=O)OC(C)(C)C | inactive | 111% | inactive | 117% | – | – | – | – | – | – | – | – | – | – | –
9 | CCCCCCCCCCCCCC#CC(=O)[C@H](CO)NC(=O)OC(C)(C)C | 56.9% | 45.9% | 54.1% | 43.1% | 5.92 | Active | inactive | 6.00 | – | Active | – | Active | Active | – | –
10 | CCCCC#CC(=O)[C@H](CO)NC(=O)OC(C)(C)C | inactive | 117% | inactive | 106% | – | – | – | – | – | – | – | – | – | – | –
11 | CCCCCCCCCCCCCC#C[C@@H](O)[C@@H](N)CO | 24.4% | 152% | inactive | 75.6% | – | – | – | – | – | – | – | – | – | – | –
12 | CCCCCCCCCCCCC/C=C/[C@@H](O)[C@H](CO)N(C)C [DIMETHYLSPINGOSINE] | – | 67% | 33% | – | – | – | Active | – | – | – | – | Active | Active | 4.90 | Active
13 | CCCCCCC(=O)[C@@H]1COC(C)(C)N1C(=O)OC(C)(C)C | 4.71% | 126% | inactive | 95.3% | – | – | – | – | – | – | – | – | – | – | –
